From ChEMBL document CHEMBL4680268, “Pharmacomodulations of the benzoyl-thiosemicarbazide scaffold reveal antimicrobial agents targeting d-alanyl-d-alanine ligase in bacterio” (Eur J Med Chem, 2020)
Values after ≈ are worked out from the molar mass of the structure shown. Active and inactive are the calls of the source. No cut-off for these calls is given here.

Legend:
[1] = system: Cell membrane; experiment: Disruption of bacterial cell membrane in Staphylococcus aureus ATCC 25923 assessed as increase in PI uptake at 1 to 5 times MIC measured every 10 mins for 2 hrs by PI dye based spectrophotometry
Procedure, shortened: (§1)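 Mid-log S. aureus ATCC 25923 (grown in MHB from OD₆₀₀ 0.05) washed into BET buffer (pH 7.5) at 1.11×10⁶ CFU/mL with 12 nM propidium iodide; compound at 1, 2, 5× MIC, 5% DMSO final. SDS 0.5% positive, buffer negative control. Fluorescence (ex 532/em 620 nm) read in the dark every 10 min for 2 h; triplicate.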

[2] = Inhibition of recombinant Enterococcus faecalis C-terminal His6-tagged DdlB expressed in Escherichia coli LMG194 using D-Ala as substrate preincubated with enzyme for 30 mins followed by substrate addition and measured after 20 mins by malachite green based colorimetric analysis
Procedure, shortened: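 DdlB (20 mg/L) malachite green phosphate assay: enzyme, inhibitor and 500 µM ATP preincubated 30 min at 30 °C in Tris-HCl pH 7.4 buffer with MgCl₂, KCl and 10% DMSO, then 1 mM D-Ala for 20 min; A650 read. IC₅₀ from 11 concentrations, also run with 0.01% Triton X-100; mean ± SD of triplicates, n ≥ 2; EC₅₀ given where maximal inhibition stayed below 50%.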

[3] = system: Staphylococcus aureus; experiment: Antibacterial activity against methicillin and linezolid resistant Staphylococcus aureus NRS119 assessed as reduction in bacterial growth incubated for 18 to 24 hrs by broth microdilution method; assay type: functional; conditions: time 18-24 hrs
Procedure, shortened: (§2)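 Broth microdilution in cation-adjusted Mueller-Hinton broth per CLSI; inoculum 10⁶ bacteria/mL. Two-fold serial dilutions, compound in broth with 5% DMSO mixed 1:1 with bacterial suspension, giving 2.5% DMSO final. Top concentration 0.1, 0.4 or 0.8 mM depending on solubility. Incubated 18–24 h at 37 °C. MIC = lowest concentration preventing visible growth.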

[4] = system: Staphylococcus aureus; experiment: Antibacterial activity against hospital-acquired vancomycin resistant Staphylococcus aureus VRS-1 assessed as reduction in bacterial growth incubated for 18 to 24 hrs by broth microdilution method; assay type: functional; conditions: time 18-24 hrs; procedure, shortened: as §2
[5] = system: Enterococcus faecalis; experiment: Antibacterial activity against vancomycin resistant Enterococcus faecalis BM4575 harboring VanE genotype, constitutive expression of Ddl and VanE D-Ala-D-Ser ligase assessed as reduction in bacterial growth incubated for 18 to 24 hrs by broth microdilution method; assay type: functional; conditions: time 18-24 hrs; procedure, shortened: as §2
[6] = system: Staphylococcus aureus; experiment: Antibacterial activity against community-acquired methicillin and erythromycin resistant Staphylococcus aureus SA325 assessed as reduction in bacterial growth incubated for 18 to 24 hrs by broth microdilution method; assay type: functional; conditions: time 18-24 hrs; procedure, shortened: as §2
[7] = system: Staphylococcus aureus; experiment: Antibacterial activity against hospital-acquired methicillin/ciprofloxacin and moxifloxacin resistant Staphylococcus aureus SA481 assessed as reduction in bacterial growth incubated for 18 to 24 hrs by broth microdilution method; assay type: functional; conditions: time 18-24 hrs; procedure, shortened: as §2
[8] = system: Staphylococcus aureus; experiment: Antibacterial activity against Staphylococcus aureus ATCC 25923 assessed as reduction in bacterial growth incubated for 18 to 24 hrs by broth microdilution method; assay type: functional; conditions: time 18-24 hrs
[9] = system: Enterococcus faecalis; experiment: Antibacterial activity against vancomycin resistant Enterococcus faecalis BM4390 harboring VanB mutant with inactive Ddl and constitutive expression of D-Ala-D-Lac assessed as reduction in bacterial growth incubated for 18 to 24 hrs by broth microdilution method; assay type: functional; conditions: time 18-24 hrs; procedure, shortened: as §2
[10] = system: Enterococcus faecalis; experiment: Antibacterial activity against vancomycin resistant Enterococcus faecalis JH2-2::C1 harboring constitutive expression of Ddl and vanB ligase assessed as reduction in bacterial growth incubated for 18 to 24 hrs by broth microdilution method; assay type: functional; conditions: time 18-24 hrs; procedure, shortened: as §2
[11] = system: Staphylococcus aureus; experiment: Inhibition of Ddl in Staphylococcus aureus ATCC 25923 assessed as increase in D-Ala/D-Ala-D-Ala ratio at 2 times MIC incubated for 30 mins by UHPLC-MS/MS analysis
Procedure, shortened: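 Log-phase S. aureus ATCC 25923 in MHB with 5% DMSO (from OD₆₀₀ 0.05) treated with compound at 2× MIC for 0–30 min; untreated and D-cycloserine 2× MIC controls. Cells chilled, pelleted, washed in M9, lysed in ice-cold MeOH/H₂O/formic acid 80:20:0.1, supernatants derivatized with Marfey's reagent in triplicate; L-Ala, D-Ala, D-Ala-D-Ala quantified by UPLC-MS/MS.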

[12] = system: Enterococcus faecalis; experiment: Antibacterial activity against Enterococcus faecalis ATCC 29212 assessed as reduction in bacterial growth incubated for 18 to 24 hrs by broth microdilution method; assay type: functional; conditions: time 18-24 hrs
[13] = system: Staphylococcus aureus; experiment: Antibacterial activity against methicillin resistant and vancomycin intermediate resistant Staphylococcus aureus MU50 assessed as reduction in bacterial growth incubated for 18 to 24 hrs by broth microdilution method; assay type: functional; conditions: time 18-24 hrs; procedure, shortened: as §2
[14] = Cytotoxicity against human THP-1 cells assessed as reduction in cell viability at 2 times MIC measured after 1 to 2 hrs by trypan blue exclusion assay; assay type: cell-based; conditions: time 1-2 hrs, read-out: INH
Procedure, shortened: (§3)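 Aliquots taken at 1, 2, 6, 24 h, mixed 1:1 with 0.4% Trypan blue for 5 min; percent blue-stained cells counted by light microscopy. DMSO control; triplicate, mean ± SD.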

[15] = system: Staphylococcus aureus; experiment: Bactericidal activity against Staphylococcus aureus ATCC 25923 assessed as reduction in bacterial growth at 5 times MIC measured after 7 hrs by time kill assay; assay type: functional, organism-based
Procedure, shortened: (§4)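 S. aureus ATCC 25923 grown overnight in CAMHB, pelleted, resuspended; compound added at 1, 2 or 5× MIC to give 10⁶ CFU/mL start with 5% DMSO (DMSO-only control). Sampled at 0, 5, 15, 30 min, 1, 2, 7, 24 h; 10-fold PBS dilutions plated on charcoal TSA, counted after 24 h at 37 °C. Bactericidal = ≥3-log₁₀ drop in 24 h; triplicate, mean ± SD.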

[16] = system: Klebsiella pneumoniae; experiment: Antibacterial activity against Klebsiella pneumoniae ATCC700603 assessed as reduction in bacterial growth incubated for 18 to 24 hrs by broth microdilution method; assay type: functional, organism-based; conditions: 700603, time 18-24 hrs
Procedure, shortened: (§5)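 Microdilution in cation-adjusted Mueller-Hinton broth per CLSI; two-fold compound series in CAMHB with 5% DMSO mixed 1:1 with bacterial suspension, giving 10⁶ bacteria/mL inoculum and 2.5% DMSO final. Top concentrations 0.1, 0.4 or 0.8 mM depending on solubility. Incubated 18–24 h at 37 °C; MIC read as lowest concentration preventing visible growth.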

[17] = system: Pseudomonas aeruginosa; experiment: Antibacterial activity against Pseudomonas aeruginosa PAO1 assessed as reduction in bacterial growth incubated for 18 to 24 hrs by broth microdilution method; assay type: functional, organism-based; conditions: time 18-24 hrs; procedure, shortened: as §5
[18] = Solubility of the compound in 1% DMSO at 5XMIC against Staphylococcus aureus ATCC 25923; assay type: physicochemical
[19] = system: Cell membrane; experiment: Disruption of bacterial cell membrane in Staphylococcus aureus ATCC 25923 assessed as increase in PI uptake at 5 times MIC measured every 10 mins for 1 hr by PI dye based spectrophotometry; procedure, shortened: as §1
[20] = system: THP-1; experiment: Cytotoxicity against human THP-1 cells assessed as reduction in cell viability at 1 times MIC measured after 1 to 2 hrs by trypan blue exclusion assay; assay type: cell-based; conditions: time 1-2 hrs; procedure, shortened: as §3
[21] = system: Escherichia coli; experiment: Antibacterial activity against Escherichia coli ATCC 25922 assessed as reduction in bacterial growth incubated for 18 to 24 hrs by broth microdilution method; assay type: functional, organism-based; conditions: time 18-24 hrs; procedure, shortened: as §5
[22] = system: Cell membrane; experiment: Disruption of bacterial cell membrane in Staphylococcus aureus ATCC 25923 assessed as reduction in bacterial colonies at 5X MIC measured after 2 hrs by time-kill kinetics assay
[23] = system: Staphylococcus aureus; experiment: Bacteriostatic activity against Staphylococcus aureus ATCC 25923 assessed as reduction in bacterial growth at 1 and 2 times MIC measured upto 24 hrs by time kill assay; assay type: functional, organism-based; conditions: time hrs <=24; procedure, shortened: as §4
[24] = system: Cell membrane; experiment: Disruption of bacterial cell membrane in Staphylococcus aureus ATCC 25923 assessed as increase in PI uptake by measuring increase in fluorescence intensity at 5 times MIC measured every 10 mins for 2 hrs by PI dye based spectrophotometry; procedure, shortened: as §1
[25] = system: Staphylococcus aureus; experiment: Bactericidal activity against Staphylococcus aureus ATCC 25923 assessed as reduction in bacterial growth at 5 times MIC measured after 24 hrs by time kill assay; assay type: functional, organism-based; procedure, shortened: as §4
[26] = system: THP-1; experiment: Cytotoxicity against human THP-1 cells assessed as reduction in cell viability at 2 to 5 times MIC measured after 6 hrs by trypan blue exclusion assay; assay type: cell-based; conditions: thp-1, 6 h; procedure, shortened: as §3
[27] = system: THP-1; experiment: Cytotoxicity against human THP-1 cells assessed as reduction in cell viability at 1 times MIC measured after 6 hrs by trypan blue exclusion assay; assay type: cell-based; conditions: thp-1, 6 h; procedure, shortened: as §3
[28] = Inhibition of Ddl in Streptococcus faecalis ATCC 8043 using D-[1-14C]-alanine as substrate preincubated with enzyme for 40 mins followed by substrate and addition and measured after 30 mins by TLC analysis; design: species or system Enterococcus faecalis

Row | SMILES | IC50 [2] [µM] | MIC [3] [µM] | MIC [4] [µM] | MIC [5] [µM] | MIC [6] [µM] | MIC [7] [µM] | MIC [8] [µM] | MIC [9] [µM] | MIC [10] [µM] | inhibition [11] | MIC [12] [µM] | MIC [13] [µM] | cytotoxicity at 2 x MIC [14] [%] | Activity [16] | Activity [17] | Activity [20] | Activity [21] | Activity [22] [log10CFU/ml] | Activity [23] | other results
1 | N[C@H]1CONC1=O [LEVCYCLOSERINE] | 262 | 627 (≈ 64 µg/mL) | 157 (≈ 16 µg/mL) | > 5020 | 1250 (≈ 128 µg/mL) | 1250 (≈ 128 µg/mL) | 313 (≈ 32 µg/mL) | 5020 (≈ 512 µg/mL) | 5020 (≈ 512 µg/mL) | Active | 1250 (≈ 128 µg/mL) | 627 (≈ 64 µg/mL) |  |  |  |  |  |  |  | Activity [1]: inactive
2 | Oc1ccccc1-c1n[nH]c(=S)n1-c1ccc(Cl)c(Cl)c1 | 299 | 400 (≈ 135 µg/mL) | 400 (≈ 135 µg/mL) | 400 (≈ 135 µg/mL) | 400 (≈ 135 µg/mL) | 800 (≈ 271 µg/mL) | 400 (≈ 135 µg/mL) | > 800 | 400 (≈ 135 µg/mL) | Active | 400 (≈ 135 µg/mL) | 400 (≈ 135 µg/mL) | 5 | inactive | inactive | Non-Toxic | inactive | 2 | Active | Activity [15]: Active; solubility [18]: Insoluble; Activity [19]: Active
3 | Oc1ccccc1/C=N/NC(=S)Nc1ccc(Cl)c(Cl)c1 | 1.48 | 12.5 (≈ 4.25 µg/mL) | 12.5 (≈ 4.25 µg/mL) | 6.25 (≈ 2.13 µg/mL) | 25 (≈ 8.51 µg/mL) | 25 (≈ 8.51 µg/mL) | 12.5 (≈ 4.25 µg/mL) | 6.25 (≈ 2.13 µg/mL) | 3.12 (≈ 1.06 µg/mL) | Active | 12.5 (≈ 4.25 µg/mL) | 25 (≈ 8.51 µg/mL) | 5 | inactive | inactive | Non-Toxic | inactive | < 1 | Active | Activity [24]: 15 RFU; Activity [25]: Active; Activity [26]: Toxic; Activity [27]: Non-Toxic
4 | C[C@@H](CP(=O)(O)[C@@H](C)N)C(=O)O |  |  |  |  |  |  |  |  |  |  |  |  |  |  |  |  |  |  |  | Ki [28]: 4 µM
